Source: paper PMC9055608 (RSC Advances, 2020)

Key:
SKMEL-28 = test: MTT cell proliferation assay, SKMEL-28; type: cell-based, human; conditions: SKMEL-28, skin; MTT, 72 h
Outline: (§1)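 ATCC lines grown in DMEM or RPMI-1640 with 10% heat-inactivated FBS and 1% penicillin/streptomycin at 37 °C, 5% CO2. Log-phase cells seeded at about 4000–5000/well and left to adhere 24 h. Sextuplicate wells, 72 h. MTT for 4 h, then DMSO and absorbance. IC50 taken from dose–response curves.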

MCF-7 = test: MTT cell proliferation assay, MCF-7; type: cell-based, human; conditions: MCF-7, breast; MTT, 72 h
Outline: as §1

SKOV3 = test: MTT cell proliferation assay, SKOV3; type: cell-based, human; conditions: SKOV3, ovary; MTT, 72 h
Outline: as §1

[1] = Mouse weight during in vivo efficacy study; parameters: species or system nude mice; conditions: during the nine days of treatment
MCF-7 xenograft tumour [2] = test: Drug efficacy in vivo, MCF-7 breast cancer model; parameters: species or system nude mice; conditions: positive control
A375 = test: MTT cell proliferation assay, A375; type: cell-based, human; conditions: A375, melanoma; MTT, 72 h
Outline: as §1

MCF-7 xenograft tumour [3] = test: Pathological tissue sections; type: in vivo, nude mice; conditions: positive control group, cisplatin 5 mg kg^−1
Outline: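 Tumour-bearing nude mice were anaesthetised and killed after the 9-day dosing. Heart, liver, spleen, lung, kidney, brain and tumour were fixed in 10% formalin, embedded in paraffin, cut into 4 μm sections and stained with haematoxylin–eosin.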

Calu-3 = test: MTT cell proliferation assay, Calu-3; type: cell-based, human; conditions: Calu-3, lung; MTT, 72 h
Outline: as §1

MDA-MB231 = test: MTT cell proliferation assay, MDA-MB231; type: cell-based, human; conditions: MDA-MB231, breast; MTT, 72 h
Outline: as §1

DU-145 = test: MTT cell proliferation assay, DU-145; type: cell-based, human; conditions: DU-145, prostate; MTT, 72 h
Outline: as §1

N87 = test: MTT cell proliferation assay, N87; type: cell-based, human; conditions: N87, stomach; MTT, 72 h
Outline: as §1

A-549 = test: MTT cell proliferation assay, A-549; type: cell-based, human; conditions: A-549, lung; MTT, 72 h
Outline: as §1

[4] = cisplatin; cited from earlier work
SKBR3 = test: MTT cell proliferation assay, SKBR3; type: cell-based, human; conditions: SKBR3, breast; MTT, 72 h
Outline: as §1

MDA-MB453 = test: MTT cell proliferation assay, MDA-MB453; type: cell-based, human; conditions: MDA-MB453, breast; MTT, 72 h
Outline: as §1

HT-29 = test: MTT cell proliferation assay, HT-29; type: cell-based, human; conditions: HT-29, colon; MTT, 72 h
Outline: as §1

Q: For `N.N.[Cl][Pt][Cl]` [Cisplatin, cis-platinum, reference compound], which IC50 (SKMEL-28) is on record?
A: The IC50 was 12.9 ± 0.96 µM.

Q: And the IC50 (MCF-7)?
A: Its IC50 is 11.2 ± 0.6 µM.

Q: What about the IC50 (SKOV3) of the same compound?
A: The IC50 was 4.15 ± 0.3 µM.

Q: And the “mouse weight course (in words)” value [1]?
A: Its value is “obvious weight loss”.

Q: What about the “Tumour weight (mean)” value (MCF-7 xenograft tumour [2]; group E, cisplatin 5 mg kg^−1 tail vein for 9 days) of the same compound?
A: Its value is 299.53 ± 109.60.

Q: What about the “Inhibition rate (IR) determined as tumour weight” value (MCF-7 xenograft tumour [2]; cisplatin 5 mg kg^−1 for 9 days) of the same compound?
A: The value was 64.10%.

Q: What about the IC50 (A375) of the same compound?
A: Its IC50 is 5.28 ± 0.18 µM.

Q: What about the tumour histopathology (MCF-7 xenograft tumour [3]) of the same compound?
A: The tumour histopathology was “a large amount of tumour cell necrosis with nucleolysis”.

Q: What about the IC50 (Calu-3) of the same compound?
A: Its IC50 is 7.39 ± 0.25 µM.

Q: And the IC50 (MDA-MB231)?
A: The IC50 was 12.8 ± 0.58 µM.

Q: What about the IC50 (DU-145) of the same compound?
A: The IC50 was 2.82 ± 0.14 µM.

Q: And the IC50 (N87)?
A: The IC50 was 8.35 ± 0.3 µM.

Q: And the IC50 (A-549)?
A: Its IC50 is 3.03 ± 0.24 µM.

Q: And the AUC0→t [4]?
A: The AUC0→t was 36 000 μg L^−1 h.

Q: What about the CL [4] of the same compound?
A: The CL was 0.23 L·kg/h.

Q: And the IC50 (SKBR3)?
A: Its IC50 is 3.04 ± 0.17 µM.

Q: And the IC50 (MDA-MB453)?
A: Its IC50 is 15.4 ± 0.83 µM.

Q: What about the IC50 (HT-29) of the same compound?
A: The IC50 was 4.71 ± 0.17 µM.
